# Reference: paper PMC5760267 (ChemMedChem, 2016)
# Biological target: human immunoproteasome β5i (Homo sapiens, UniProt P20618+P28062)
# Assay: IC50 against β5i
# Assay type: biochemical
# Settings: relative to the P1-β-Ala parents PKS2251 and PKS2252, respectively
# How it was run: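 Human immunoproteasome β5i activity was read as ac-ANW-AMC hydrolysis, and constitutive β5c activity as suc-LLVY-AMC hydrolysis. IC50s were determined by a previously reported method. Apparent selectivity index = IC50β5c / IC50β5i. Data reported as mean ± SEM.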
row,Compound,reduction of potency against β5i [fold]
1,C[C@H](NC(=O)C[C@H](CC(=O)NC(C)(C)C)NC(=O)CCc1ccccc1)C(=O)NCc1cccc2ccccc12 [PKS2278],58
2,Cc1ccc(S(=O)(=O)N[C@H](CC(=O)N[C@@H](C)C(=O)NCc2cccc3ccccc23)CC(=O)NC(C)(C)C)cc1 [PKS2279],2.5

# Same assay, conditions: β5i over β5c
row,Compound,SIapp: apparent selectivity index = IC50β5c / IC50β5i
1,Cc1ccc(S(=O)(=O)N[C@@H](CC(=O)NC(C)(C)C)C(=O)N[C@@H](C)CC(=O)NCc2cccc3ccccc23)cc1 [PKS2252],13600
2,Cc1cc(C(=O)N[C@@H](CC(=O)NC(C)(C)C)C(=O)N[C@@H](C)CC(=O)NCc2cccc3ccccc23)no1 [PKS2249],465
3,Cc1ccc(S(=O)(=O)N[C@H](CC(=O)N[C@@H](C)C(=O)NCc2cccc3ccccc23)CC(=O)NC(C)(C)C)cc1 [PKS2279],2521
4,C[C@@H](CC(=O)NCc1cccc2ccccc12)NC(=O)[C@H](CC(=O)NC(C)(C)C)NC(=O)CCc1ccccc1 [PKS2251],1333
